Source: PubChem BioAssay (several laboratories)
Measles CPE: protection of cells from measles virus; Measles virus-infected cells, CPE protection, absorbance; protection (pct of control), % at 4 µM; 140,000 compounds, 1.5% hits; AID 841; in the data active = protection mostly above about 24%, no sharp cut-off; inactive = mostly below about 26%
IL1B cytotox: HUVEC cytotoxicity counter-screen, IL-1B stimulated | HUVEC cell count loss, Hoechst imaging | 94,000 compounds, 0.41% hits | cell count reduction, % at 2 µM;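 active = cell count reduction more than 3 SD above the screen-wide mean, cut at about 70% in these data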;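 note: normalized per plate to untreated control cells as the no-loss baseline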
FAK inh: inhibitors of human focal adhesion kinase; biochemical FAK kinase activity assay; 97,000 compounds, 0.84% hits; Q05397; inhibition, %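 (tested at 7 µM)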; in the data active = inhibition above about 19%;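 note: 0% = DMSO and 100% = reference compound high control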
IL1B NFkB pot: enhances IL-1B driven NFkB nuclear translocation | 94,000 compounds, 0.3% hits | activation, % at 2 µM | HUVEC IL-1B NFkB p65 nuclear translocation imaging | AID 819;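 active = activation above 40%, about the mean plus 3 SD, also judged a hit on visual image review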;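 note: percent activation is computed from the nuclear over cytoplasmic p65 intensity ratio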
IL1B NFkB inh: blocks IL-1B driven NFkB nuclear translocation in HUVEC cells. HUVEC IL-1B NFkB p65 nuclear translocation imaging. inhibition, % at 2 µM. 94,000 compounds, 0.43% hits;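 active = inhibition above about 30% together with a positive call from visual inspection of the well image, limit read from the data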;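 note: nuclear over cytoplasmic p65 intensity ratio measured by imaging; 0% = IL-1B stimulated DMSO wells and 100% = unstimulated DMSO wells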
HIV Rev-RRE inh: disrupts HIV-1 Rev binding to RRE RNA; P05866; Rev peptide-RRE RNA binding, FRET; inhibition, % at 8 µM; 97,000 compounds, 0.79% hits; AID 704;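 active = inhibition above the screen-wide mean plus 3 SD, cut at about 35% in these data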;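 note: 0% = median DMSO wells and 100% = median Neomycin B control wells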
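Assay system: Labelled RRE RNA duplex and labelled Rev peptide | Times: 5 min preincubation and 15 min binding, 25 °C | Detection: FRET, ex 480 nm, em 540 and 671 nm | Evaluation: % inhibition of FRET ratio versus controls | Benchmarks: DMSO wells as 0% and neomycin B wells as 100% inhibition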
The depositor's hits bear a star; [ ] = remark or other dose. In the library only some 3.3% were active in any assay of this set; here they are far more common.

For CCN(CC)S(=O)(=O)c1ccc(N2CCOCC2)c(NS(=O)(=O)c2ccc(C)c(C)c2)c1 the results were Measles CPE 14.
Screening O=c1[nH]c2ccccc2n1CCCOc1ccccc1 returned Measles CPE 2, IL1B cytotox -2, FAK inh -1, IL1B NFkB pot inconclusive, IL1B NFkB inh -61 and HIV Rev-RRE inh -2.
Screening Cc1nnc(N2C(=O)C(O)=C(C(=O)c3ccco3)C2c2ccc(F)cc2)s1 (stereo not given) returned Measles CPE 3, IL1B cytotox -38, FAK inh -3, IL1B NFkB pot 11, IL1B NFkB inh -11 and HIV Rev-RRE inh 52*.
Screening CCNS(=O)(=O)c1ccc2c(c1)NCC2 returned Measles CPE 17.
O=C(Cn1cnc2c(oc3ccccc32)c1=O)NCC1CCCO1 (stereo not given) was read as Measles CPE 27*, IL1B cytotox -2, FAK inh -2, IL1B NFkB pot 6, IL1B NFkB inh -6 and HIV Rev-RRE inh 7.
Fc1ccccc1C(c1nnnn1C1CCCC1)N1CCN(Cc2ccccc2)CC1 (stereo not given) was read as Measles CPE 9, IL1B cytotox 88*, FAK inh 0, IL1B NFkB pot -77, IL1B NFkB inh 77* and HIV Rev-RRE inh 6.
COc1ccc(CNC(=O)CSc2ccc(Br)cc2)cc1OC was read as Measles CPE 9.
For CC(=O)N1CCN(C2=Nc3cccc4cccc2c34)CC1 the results were Measles CPE 0.
For Cc1c(C(=O)N/N=C/c2cccs2)nc2ccccn12 the results were Measles CPE 5.
Screening COc1cccc(N2C(=O)N(c3ccccc3Cl)C3CS(=O)(=O)CC32)c1 (stereo not given) returned Measles CPE 11, IL1B cytotox -115, FAK inh 0, IL1B NFkB pot 14, IL1B NFkB inh -14 and HIV Rev-RRE inh 5.
Screening CC1CCN(C(=O)c2ccc(-n3cnnn3)cc2)CC1 returned Measles CPE 40*, IL1B cytotox 2, FAK inh 0, IL1B NFkB pot 2, IL1B NFkB inh -2 and HIV Rev-RRE inh 4.
For N#CC1=C(N)SC(N)=C(C#N)C1c1cccc(Oc2ccccc2)c1 the results were Measles CPE 8, IL1B cytotox 21, FAK inh 4, IL1B NFkB pot 3, IL1B NFkB inh -3 and HIV Rev-RRE inh 80*.
Screening NC(=O)N1CCN(C(=O)c2ccco2)CC1 returned Measles CPE 3, IL1B cytotox 84*, FAK inh -1, IL1B NFkB pot -31, IL1B NFkB inh 31* and HIV Rev-RRE inh 10.
Screening CCOC(=O)C1=C(c2ccccc2)N=c2s/c(=C\c3ccco3)c(=O)n2C1c1cccs1 (stereo not given) returned Measles CPE 10, IL1B cytotox -87, FAK inh 21*, IL1B NFkB pot 3, IL1B NFkB inh -3 and HIV Rev-RRE inh 11.
CC(=C/c1ccco1)/C=N/NC(=O)CSc1nnc(SCc2ccc(C)cc2)s1 was read as Measles CPE 3.
Screening CN1C(c2ccc(F)cc2)=CS/C1=C(\C#N)c1nnc2n1-c1ccccc1SC2 returned Measles CPE 31*, IL1B cytotox 26, FAK inh 14, IL1B NFkB pot 6, IL1B NFkB inh -6 and HIV Rev-RRE inh 6.
`Cc1nnc2sc(-c3ccc(NC(=O)c4ccc(-c5ccc(Cl)cc5Cl)o4)cc3)nn12` gave IL1B cytotox -148, FAK inh 28*, IL1B NFkB pot 9, IL1B NFkB inh -9 and HIV Rev-RRE inh 19.
O=C(NNc1nc(-c2ccccc2)c2cc(Br)ccc2n1)c1ccc(S(=O)(=O)N2CCCCC2)cc1 was read as Measles CPE 47*.
For CN(C)C1C(=O)c2ccccc2C1=O the results were Measles CPE 6.
For CCOC(=O)c1ccc2[nH]c3c(c2c1)CCCCC3=O the results were Measles CPE 39, IL1B cytotox 16, FAK inh 2, IL1B NFkB pot 41*, IL1B NFkB inh -41 and HIV Rev-RRE inh 10.
`CCOc1ccccc1CNC(=O)c1cc2oc3ccccc3c2n1C` gave Measles CPE 77*, IL1B cytotox -9, FAK inh -1, IL1B NFkB pot 3, IL1B NFkB inh -3 and HIV Rev-RRE inh 6.
`CC1CCN(C(=O)N2c3ccccc3Sc3ccccc32)CC1` gave Measles CPE 2, IL1B cytotox -18, FAK inh -1, IL1B NFkB pot 13, IL1B NFkB inh -13 and HIV Rev-RRE inh 11.
For N#Cc1c(-c2cccs2)nc(SCC(=O)c2cccs2)[nH]c1=O the results were Measles CPE 20, FAK inh -6 and HIV Rev-RRE inh 24.
For O=C1CN(C(=O)c2cc3ccccc3oc2=O)C(c2ccc(F)cc2)c2cc(Br)ccc2N1 (stereo not given) the results were Measles CPE 8.
`Cn1cc(SCC(N)=O)c2ccccc21` gave Measles CPE 9, IL1B cytotox 7, FAK inh -1, IL1B NFkB pot -8, IL1B NFkB inh 8 and HIV Rev-RRE inh 6.
For COc1ccc(/C=C2\CC/C(=C\c3ccc(OC)c(OC)c3)C2=O)cc1OC the results were Measles CPE 6.
O=C(Nc1cccc(C(F)(F)F)c1)c1cc(-c2cccs2)on1 was read as Measles CPE 67*, IL1B cytotox 13, FAK inh 1, IL1B NFkB pot -1, IL1B NFkB inh 1 and HIV Rev-RRE inh 5.
Screening O=C(Nc1cccc2cccnc12)C1CCCC1 returned Measles CPE 29*.
COc1cccc(CN(C)C(=O)Nc2cccc(C(F)(F)F)c2)c1OC was read as Measles CPE 3.
`Cc1ccc(NC(=S)N2CCC(c3nc4ccccc4s3)CC2)cc1C` gave Measles CPE 29*, IL1B cytotox -26, FAK inh 0, IL1B NFkB pot -4, IL1B NFkB inh 4 and HIV Rev-RRE inh -3.
For COC(=O)c1cn(NC(=O)c2ccc(F)cc2)c(=O)c2ccccc12 the results were Measles CPE 44*, IL1B cytotox 10, FAK inh 0, IL1B NFkB pot 13, IL1B NFkB inh -13 and HIV Rev-RRE inh 2.
For CC1CN(C(=O)COC(=O)c2cccs2)CC(C)O1 (stereo not given) the results were Measles CPE 36*.
Cn1cc(C(=O)C(F)(F)F)c2ccccc21 was read as Measles CPE 53*, IL1B cytotox 24, FAK inh 3, IL1B NFkB pot -5, IL1B NFkB inh 5 and HIV Rev-RRE inh 1.
